The values below come from ChEMBL document CHEMBL1124321, “Design of potent linear alpha-melanotropin 4-10 analogues modified in positions 5 and 10” (J Med Chem, 1989).

Test [1] has as its system lizard. Kind of test: In vitro potency in lizard (Anolis carolinensis) skin bioassay relative to alpha-MSH. It counts as functional. The procedure, abridged:
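Isolated skins incubated in vitro with peptide across the full log dose-response range. Darkening from melanosome dispersion into melanophore dendrites is read as surface reflectance on a reflectometer and expressed as percent response versus the time-zero value. Each point is a mean ± SE of 6 or more skins. Potency is taken from the dose-response curves relative to α-MSH.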

Test [2] has as its system Melanocyte-stimulating hormone receptor (Rana pipiens). In words: In vitro potency in frog (Rana pipiens) skin assay relative to alpha-MSH.

Structures are written as SMILES. Non-standard residues stand in square brackets, D forms with d. Residues, ends and D or L forms follow the SMILES beside them. Nle = CCCC[C@H](N)C(=O)O

As to `CCCC[C@H](NC(=O)[C@H](CO)NC(=O)[C@H](Cc1ccc(O)cc1)NC(=O)[C@H](CO)NC(C)=O)C(=O)N[C@@H](CC(=O)O)C(=O)N[C@@H](Cc1c[nH]cn1)C(=O)N[C@H](Cc1ccccc1)C(=O)N[C@@H](CCCN=C(N)N)C(=O)N[C@@H](Cc1c[nH]c2ccccc12)C(=O)N[C@@H](CCCCN)C(=O)NCC(=O)N1CCC[C@H]1C(=O)N[C@H](C(N)=O)C(C)C` (Ac-SYS[Nle]DH[dF]RWKGPV-NH2), the values for the Activity in test [1] and in test [2] were 8 and 9, respectively.

Consider `CCCC[C@H](NC(=O)[C@H](CO)NC(=O)[C@H](Cc1ccc(O)cc1)NC(=O)[C@H](CO)NC(C)=O)C(=O)N[C@@H](CCC(=O)O)C(=O)N[C@@H](Cc1c[nH]cn1)C(=O)N[C@H](Cc1ccccc1)C(=O)N[C@@H](CCCN=C(N)N)C(=O)N[C@@H](Cc1c[nH]c2ccccc12)C(=O)N[C@@H](CCCCN)C(=O)NCC(=O)N1CCC[C@H]1C(=O)N[C@H](C(N)=O)C(C)C` (Ac-SYS[Nle]EH[dF]RWKGPV-NH2), for which the Activity came out at 8 in test [1] and 6 in test [2].

With `CCCC[C@H](NC(C)=O)C(=O)N[C@@H](CCC(=O)O)C(=O)N[C@@H](Cc1c[nH]cn1)C(=O)N[C@H](Cc1ccccc1)C(=O)N[C@@H](CCCN=C(N)N)C(=O)N[C@@H](Cc1c[nH]c2ccccc12)C(=O)N[C@@H](CCN)C(N)=O`, the Activity in test [1] was determined as 10; in test [2], 0.9.

As for `CCCC[C@H](NC(C)=O)C(=O)N[C@@H](CC(=O)O)C(=O)N[C@@H](Cc1c[nH]cn1)C(=O)N[C@H](Cc1ccccc1)C(=O)N[C@@H](CCCN=C(N)N)C(=O)N[C@@H](Cc1c[nH]c2ccccc12)C(=O)N[C@@H](CCCN)C(N)=O`, the Activity is 10 in test [1] and 0.9 in test [2].

Turning to `CCCC[C@H](NC(C)=O)C(=O)N[C@@H](CC(=O)O)C(=O)N[C@@H](Cc1c[nH]cn1)C(=O)N[C@H](Cc1ccccc1)C(=O)N[C@@H](CCCN=C(N)N)C(=O)N[C@@H](Cc1c[nH]c2ccccc12)C(=O)N[C@@H](CCCCN)C(=O)NCC(=O)N1CCC[C@H]1C(=O)N[C@H](C(N)=O)C(C)C` (Ac-[Nle]DH[dF]RWKGPV-NH2), the Activity in test [1] was found to be 10; in test [2], 1.

As to `CCCC[C@H](NC(C)=O)C(=O)N[C@@H](CCC(=O)O)C(=O)N[C@@H](Cc1c[nH]cn1)C(=O)N[C@H](Cc1ccccc1)C(=O)N[C@@H](CCCN=C(N)N)C(=O)N[C@@H](Cc1c[nH]c2ccccc12)C(=O)N[C@@H](CCCCN)C(N)=O`, the Activity in test [1] stood at 8; in test [2], 0.2.

In the case of `CCCC[C@H](NC(C)=O)C(=O)N[C@@H](CC(=O)O)C(=O)N[C@@H](Cc1c[nH]cn1)C(=O)N[C@H](Cc1ccccc1)C(=O)N[C@@H](CCCN=C(N)N)C(=O)N[C@@H](Cc1c[nH]c2ccccc12)C(=O)N[C@@H](CCCCN)C(N)=O`, the Activity in test [1] was found to be 8.

As for `CCCC[C@H](NC(C)=O)C(=O)N[C@@H](CCC(=O)O)C(=O)N[C@@H](Cc1c[nH]cn1)C(=O)N[C@H](Cc1ccccc1)C(=O)N[C@@H](CCCN=C(N)N)C(=O)N[C@@H](Cc1c[nH]c2ccccc12)C(=O)N[C@@H](CCCCN)C(=O)NCC(=O)N1CCC[C@H]1C(=O)N[C@H](C(N)=O)C(C)C` (Ac-[Nle]EH[dF]RWKGPV-NH2), the Activity came out at 8 in test [1] and 0.8 in test [2].

For the compound `CCCC[C@H](NC(C)=O)C(=O)N[C@@H](CC(=O)O)C(=O)N[C@@H](Cc1c[nH]cn1)C(=O)N[C@H](Cc1ccccc1)C(=O)N[C@@H](CCCN=C(N)N)C(=O)N[C@@H](Cc1c[nH]c2ccccc12)C(=O)N[C@@H](CCN)C(N)=O`, the Activity in test [1] worked out at 50; in test [2], 0.9.

On to `CCCC[C@H](NC(C)=O)C(=O)N[C@@H](CC(=O)O)C(=O)N[C@@H](Cc1c[nH]cn1)C(=O)N[C@H](Cc1ccccc1)C(=O)N[C@@H](CCCN=C(N)N)C(=O)N[C@@H](Cc1c[nH]c2ccccc12)C(=O)N[C@@H](CN)C(N)=O`, for which the Activity in test [1] worked out at 8; in test [2] it was 0.2.

Take `CCCC[C@H](NC(C)=O)C(=O)N[C@@H](CCC(=O)O)C(=O)N[C@@H](Cc1c[nH]cn1)C(=O)N[C@H](Cc1ccccc1)C(=O)N[C@@H](CCCN=C(N)N)C(=O)N[C@@H](Cc1c[nH]c2ccccc12)C(=O)N[C@@H](CCCN)C(N)=O`: the Activity in test [1] came out at 8; in test [2] it was 0.6.

In turn, `CCCC[C@H](NC(C)=O)C(=O)N[C@@H](CC(=O)O)C(=O)N[C@@H](Cc1c[nH]cn1)C(=O)N[C@@H](Cc1ccccc1)C(=O)N[C@@H](CCCN=C(N)N)C(=O)N[C@@H](Cc1c[nH]c2ccccc12)C(=O)N[C@@H](CCCCN)C(N)=O` yielded an Activity in test [1] of 0.08.

With `CCCC[C@H](NC(C)=O)C(=O)N[C@@H](CC(=O)O)C(=O)N[C@@H](Cc1c[nH]cn1)C(=O)N[C@H](Cc1ccccc1)C(=O)N[C@@H](CCCN=C(N)N)C(=O)N[C@@H](Cc1c[nH]c2ccccc12)C(=O)NCC(N)=O`, the Activity worked out at 8 in test [1] and 0.1 in test [2].

For the compound `CCCC[C@H](NC(C)=O)C(=O)N[C@@H](CCC(=O)O)C(=O)N[C@@H](Cc1c[nH]cn1)C(=O)N[C@@H](Cc1ccccc1)C(=O)N[C@@H](CCCN=C(N)N)C(=O)N[C@@H](Cc1c[nH]c2ccccc12)C(=O)N[C@@H](CCCCN)C(N)=O`, the figures for the Activity in test [1] and in test [2] were 0.08 and 0.001, respectively.
